Laboratory results as given in ChEMBL document CHEMBL1144889 (J Med Chem, 2003).

How the values were obtained:
[1] = target: T1, Glucocorticoid receptor (Homo sapiens, UniProt P04150); experiment: Transcriptional repression in HepG2 cells expressing human glucocorticoid receptor; format: functional, cell-based
T1 sequence (P04150 whole entry): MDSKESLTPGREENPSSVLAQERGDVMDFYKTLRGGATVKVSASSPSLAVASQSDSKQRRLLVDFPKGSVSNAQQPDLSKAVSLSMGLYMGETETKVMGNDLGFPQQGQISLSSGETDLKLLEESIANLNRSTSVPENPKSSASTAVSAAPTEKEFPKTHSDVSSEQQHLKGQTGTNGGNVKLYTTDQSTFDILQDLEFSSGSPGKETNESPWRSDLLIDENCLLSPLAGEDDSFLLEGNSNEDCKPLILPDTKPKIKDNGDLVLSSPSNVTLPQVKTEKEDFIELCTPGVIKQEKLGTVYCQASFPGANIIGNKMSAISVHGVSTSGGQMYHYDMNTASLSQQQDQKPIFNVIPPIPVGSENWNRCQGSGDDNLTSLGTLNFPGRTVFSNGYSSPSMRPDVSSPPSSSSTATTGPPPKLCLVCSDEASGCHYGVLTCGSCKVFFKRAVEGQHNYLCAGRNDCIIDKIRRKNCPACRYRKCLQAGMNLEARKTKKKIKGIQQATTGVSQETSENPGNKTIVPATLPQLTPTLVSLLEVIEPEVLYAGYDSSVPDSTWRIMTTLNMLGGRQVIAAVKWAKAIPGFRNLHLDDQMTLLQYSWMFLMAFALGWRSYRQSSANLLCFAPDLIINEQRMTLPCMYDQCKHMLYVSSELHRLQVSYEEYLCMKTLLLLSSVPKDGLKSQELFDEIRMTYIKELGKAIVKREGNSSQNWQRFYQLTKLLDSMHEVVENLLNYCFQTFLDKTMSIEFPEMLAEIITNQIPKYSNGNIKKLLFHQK

[2] = target: T2, Progesterone receptor (Homo sapiens, UniProt P06401); experiment: Displacement of [3H]progesterone from human Progesterone receptor A
T2 sequence (P06401 whole entry): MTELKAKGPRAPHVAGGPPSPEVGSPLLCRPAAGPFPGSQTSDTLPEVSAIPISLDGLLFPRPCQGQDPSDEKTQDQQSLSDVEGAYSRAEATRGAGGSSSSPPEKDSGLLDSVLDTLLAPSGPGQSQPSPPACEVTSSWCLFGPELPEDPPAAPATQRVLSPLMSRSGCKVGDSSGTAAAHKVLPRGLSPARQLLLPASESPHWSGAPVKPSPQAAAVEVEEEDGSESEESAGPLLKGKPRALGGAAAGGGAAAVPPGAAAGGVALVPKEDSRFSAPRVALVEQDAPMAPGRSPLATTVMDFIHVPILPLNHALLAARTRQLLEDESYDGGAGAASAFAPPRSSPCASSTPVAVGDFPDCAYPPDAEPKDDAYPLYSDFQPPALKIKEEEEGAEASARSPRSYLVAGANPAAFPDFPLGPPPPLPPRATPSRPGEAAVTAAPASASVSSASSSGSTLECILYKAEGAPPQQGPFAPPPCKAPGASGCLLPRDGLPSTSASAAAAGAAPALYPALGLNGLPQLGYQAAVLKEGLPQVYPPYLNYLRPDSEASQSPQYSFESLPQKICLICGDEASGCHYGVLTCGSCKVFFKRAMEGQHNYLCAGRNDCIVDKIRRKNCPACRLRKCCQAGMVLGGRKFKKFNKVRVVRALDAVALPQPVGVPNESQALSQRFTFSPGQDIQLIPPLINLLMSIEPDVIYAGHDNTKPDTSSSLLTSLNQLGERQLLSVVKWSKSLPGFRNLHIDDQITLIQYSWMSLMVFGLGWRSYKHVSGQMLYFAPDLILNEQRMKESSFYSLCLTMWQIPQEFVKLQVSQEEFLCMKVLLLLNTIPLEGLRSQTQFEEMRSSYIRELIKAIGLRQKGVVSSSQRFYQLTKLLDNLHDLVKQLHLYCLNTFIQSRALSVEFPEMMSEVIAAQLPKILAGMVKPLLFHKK

[3] = target: T1, Glucocorticoid receptor; experiment: Transcriptional activation in CV-1 cells expressing human glucocorticoid receptor; format: functional, cell-based
Procedure, shortened: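 Cotransfection of an hGR receptor plasmid with a luciferase reporter driven by the MMTV promoter (four GREs) in CV-1 cells. Seven-point half-log concentration-response curves. EC50 taken as half-maximal response. Efficacy expressed as % of the dexamethasone maximum. Mean of two experiments in triplicate, single triplicate run, or ≥3 experiments in triplicate.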

[4] = target: T3, Glucocorticoid receptor (Homo sapiens) (UniProt P04150); experiment: Transcriptional activation in CV-1 cells expressing human glucocorticoid receptor compared to Dexamethasone; format: functional, cell-based
T3 sequence (whole entry): T1 sequence (P04150 whole entry)
Procedure, shortened: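 GRE activation co-transfection in CV-1 cells: hGR receptor plasmid plus a luciferase reporter driven by part of the MMTV promoter (four GRE sites, no known AP-1 or NFκB affinity). Full seven-point, half-log concentration-response curves run in triplicate. EC50 is the concentration at half-maximal response; efficacy is given as % of the dexamethasone maximal response.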

[5] = target: T1, Glucocorticoid receptor; experiment: Binding affinity towards human glucocorticoid receptor (GR) was determined using [3H]dexamethasone as radioligand in […] cells; format: cell-based
[6] = Binding affinity towards estradiol receptor (Estrogen receptor); design: species or system Homo sapiens
Procedure, shortened: (§1)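 Competition radioligand binding; tracers [3H]aldosterone (MR) and [3H]estradiol (ER). Bound ligand collected on hydroxyapatite, washed with ice-cold buffer, counted by scintillation. IC50 obtained from Hill analysis of binding curves, Ki from Cheng-Prusoff. Mean of two experiments in triplicate, single triplicate run, or ≥3 experiments in triplicate.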

[7] = Binding affinity towards aldosterone receptor (Mineralocorticoid receptor); design: species or system Homo sapiens; procedure, shortened: as §1
[8] = target: T4, Androgen receptor (Homo sapiens, UniProt P10275); experiment: Binding affinity towards testosterone receptor
T4 sequence (P10275 whole entry): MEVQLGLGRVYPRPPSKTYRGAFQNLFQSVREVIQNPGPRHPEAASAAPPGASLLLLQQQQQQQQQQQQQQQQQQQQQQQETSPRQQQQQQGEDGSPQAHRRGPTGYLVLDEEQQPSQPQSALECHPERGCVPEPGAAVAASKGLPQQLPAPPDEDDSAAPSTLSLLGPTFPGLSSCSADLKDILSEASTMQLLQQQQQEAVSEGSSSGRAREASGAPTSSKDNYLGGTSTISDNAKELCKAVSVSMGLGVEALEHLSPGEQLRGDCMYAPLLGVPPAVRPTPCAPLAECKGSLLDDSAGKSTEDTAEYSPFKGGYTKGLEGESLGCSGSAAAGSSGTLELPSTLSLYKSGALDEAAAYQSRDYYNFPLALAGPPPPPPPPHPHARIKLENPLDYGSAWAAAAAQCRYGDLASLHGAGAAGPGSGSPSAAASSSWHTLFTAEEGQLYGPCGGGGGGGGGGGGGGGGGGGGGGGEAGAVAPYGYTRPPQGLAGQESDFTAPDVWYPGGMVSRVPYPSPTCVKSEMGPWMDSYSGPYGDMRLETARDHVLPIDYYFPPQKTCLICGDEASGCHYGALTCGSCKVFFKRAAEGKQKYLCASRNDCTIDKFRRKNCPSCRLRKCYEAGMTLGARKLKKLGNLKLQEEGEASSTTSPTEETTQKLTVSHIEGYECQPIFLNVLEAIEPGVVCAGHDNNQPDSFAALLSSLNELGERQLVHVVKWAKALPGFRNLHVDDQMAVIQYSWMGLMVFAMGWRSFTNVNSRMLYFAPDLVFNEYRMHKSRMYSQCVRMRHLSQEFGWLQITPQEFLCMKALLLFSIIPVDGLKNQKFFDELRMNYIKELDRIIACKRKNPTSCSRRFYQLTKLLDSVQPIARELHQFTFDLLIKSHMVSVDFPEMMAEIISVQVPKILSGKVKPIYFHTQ

Structure (SMILES) | EC50 [1] [nM] | Ki [2] [nM] | EC50 [3] [nM] | Efficacy [4] [%] | Ki [5] [nM] | Ki [6] [nM] | Ki [7] [nM] | Ki [8] [nM]
C=CCC1Oc2c(C)ccc(OC)c2-c2ccc3c(c21)C(C)=CC(C)(C)N3 (configuration not stated) | 81 | > 5000 | – | – | – | – | – | –
C#CCOc1cccc2c1-c1ccc3c(c1C(CC=C)O2)C(C)=CC(C)(C)N3 (configuration not stated) | 270 | – | > 300 | 9 | 4.2 | – | – | –
C=CCC1Oc2cccc(SC)c2-c2ccc3c(c21)C(C)=CC(C)(C)N3 (configuration not stated) | 18 | – | 123 | 60 | – | > 1000 | 93.8 | 2460
C[C@]12C=CC(=O)C=C1CCC1[C@@H]2[C@@H](O)C[C@@]2(C)[C@H]1CC[C@]2(O)C(=O)CO (single isomer, unassigned) [PREDNISOLONE] | – | – | – | – | – | > 1000 | 37 | –
C=CCC1Oc2ccc(CO)c(OC)c2-c2ccc3c(c21)C(C)=CC(C)(C)N3 (configuration not stated) | 53 | 100 | – | – | 6.6 | – | – | –
C=CCOc1ccc2c(c1OC)-c1ccc3c(c1C(CC=C)O2)C(C)=CC(C)(C)N3 (configuration not stated) | 140 | – | – | – | – | – | – | –
C=CCC1Oc2ccc(C(=O)OC)c(OC)c2-c2ccc3c(c21)C(C)=CC(C)(C)N3 (configuration not stated) | 100 | – | – | – | – | – | – | –
C=CCC1Oc2cccc(CO)c2-c2ccc3c(c21)C(C)=CC(C)(C)N3 (configuration not stated) | 19 | – | 61 | 69 | 2.3 | > 1000 | 292 | 1320
C=CCC1Oc2ccccc2-c2ccc3c(c21)C(C)=CC(C)(C)N3 (configuration not stated) | 350 | – | > 300 | 2 | 33.8 | > 1000 | > 5000 | > 5000
C#Cc1cccc2c1-c1ccc3c(c1C(CC=C)O2)C(C)=CC(C)(C)N3 (configuration not stated) | 59 | 2400 | 130 | 92 | 6.9 | > 1000 | 350 | 650
C=CCC1Oc2ccc(Cl)c(OC)c2-c2ccc3c(c21)C(C)=CC(C)(C)N3 (configuration not stated) | 94 | 29 | – | – | 5.42 | – | – | –
C=CCC1Oc2cccc(C#N)c2-c2ccc3c(c21)C(C)=CC(C)(C)N3 (configuration not stated) | 60 | – | 195 | 87 | – | > 1000 | > 5000 | > 5000
C#CCOc1ccc2c(c1OC)-c1ccc3c(c1C(CC=C)O2)C(C)=CC(C)(C)N3 (configuration not stated) | 160 | – | – | – | – | – | – | –
C=CCC1Oc2cccc(NC)c2-c2ccc3c(c21)C(C)=CC(C)(C)N3 (configuration not stated) | 19 | 2920 | 32 | 60 | 7 | > 1000 | 251 | 2590
C=CCC1Oc2cccc(O)c2-c2ccc3c(c21)C(C)=CC(C)(C)N3 (configuration not stated) | 250 | – | 550 | 29 | 27.6 | > 1000 | 1370 | 2060
C=CCC1Oc2ccc(OC)c(OC)c2-c2ccc3c(c21)C(C)=CC(C)(C)N3 (configuration not stated) | 120 | – | – | – | – | – | – | –
C=CCC1Oc2c(Br)cc(O)c(Cl)c2-c2ccc3c(c21)C(C)=CC(C)(C)N3 (configuration not stated) | – | 22 | – | – | – | – | – | –
C=CCC1Oc2c(C=C)ccc(OC)c2-c2ccc3c(c21)C(C)=CC(C)(C)N3 (configuration not stated) | 156 | 450 | – | – | 34 | – | – | –
C=CCC1Oc2ccc(Br)c(OC)c2-c2ccc3c(c21)C(C)=CC(C)(C)N3 (configuration not stated) | 82 | 34 | – | – | – | – | – | –
C=CCC1Oc2ccc(OCC#N)c(OC)c2-c2ccc3c(c21)C(C)=CC(C)(C)N3 (configuration not stated) | 130 | 3080 | – | – | 51 | – | – | –
C=CCC1Oc2cccc(Cl)c2-c2ccc3c(c21)C(C)=CC(C)(C)N3 (configuration not stated) | 45 | – | – | – | – | – | – | –
C=CCC1Oc2cccc(C=C)c2-c2ccc3c(c21)C(C)=CC(C)(C)N3 (configuration not stated) | 12 | 435 | 17 | 50 | 4.4 | > 1000 | 57 | 239
C=CCC1Oc2c(Br)ccc(OC)c2-c2ccc3c(c21)C(C)=CC(C)(C)N3 (configuration not stated) | 59 | > 5000 | – | – | – | – | – | –
